# Measurements taken from ChEMBL document CHEMBL1143171, “Structure-activity studies on 1,3-dioxane-2-carboxylic acid derivatives, a novel class of subtype-selective peroxisome proliferator-activated receptor alpha (PPARalpha) agonists” (Bioorg Med Chem, 2008).
# What was measured:
# [1] = biological target: T1, Peroxisome proliferator-activated receptor alpha (Homo sapiens, UniProt Q07869); assay: Agonist activity at human PPARalpha expressed in CV1 cells by transactivation assay; assay type: functional, cell-based, CV-1
# T1 sequence (Q07869 whole entry): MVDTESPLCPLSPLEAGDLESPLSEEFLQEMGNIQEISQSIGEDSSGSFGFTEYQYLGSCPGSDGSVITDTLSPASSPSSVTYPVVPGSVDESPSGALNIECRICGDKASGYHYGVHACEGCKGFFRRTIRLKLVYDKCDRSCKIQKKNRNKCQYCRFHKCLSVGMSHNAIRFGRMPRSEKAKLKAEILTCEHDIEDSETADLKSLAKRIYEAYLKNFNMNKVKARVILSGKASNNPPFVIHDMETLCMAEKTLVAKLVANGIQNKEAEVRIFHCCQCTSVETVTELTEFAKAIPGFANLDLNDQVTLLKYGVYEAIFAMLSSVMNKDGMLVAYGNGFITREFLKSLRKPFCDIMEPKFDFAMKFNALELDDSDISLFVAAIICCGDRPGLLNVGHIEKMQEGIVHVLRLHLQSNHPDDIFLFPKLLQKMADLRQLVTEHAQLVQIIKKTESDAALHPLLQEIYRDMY
# [2] = biological target: T2, Peroxisome proliferator-activated receptor gamma (Homo sapiens, UniProt P37231); assay: Agonist activity at human PPARgamma expressed in CV1 cells by transactivation assay; assay type: functional, cell-based, CV-1
# T2 sequence (P37231 whole entry): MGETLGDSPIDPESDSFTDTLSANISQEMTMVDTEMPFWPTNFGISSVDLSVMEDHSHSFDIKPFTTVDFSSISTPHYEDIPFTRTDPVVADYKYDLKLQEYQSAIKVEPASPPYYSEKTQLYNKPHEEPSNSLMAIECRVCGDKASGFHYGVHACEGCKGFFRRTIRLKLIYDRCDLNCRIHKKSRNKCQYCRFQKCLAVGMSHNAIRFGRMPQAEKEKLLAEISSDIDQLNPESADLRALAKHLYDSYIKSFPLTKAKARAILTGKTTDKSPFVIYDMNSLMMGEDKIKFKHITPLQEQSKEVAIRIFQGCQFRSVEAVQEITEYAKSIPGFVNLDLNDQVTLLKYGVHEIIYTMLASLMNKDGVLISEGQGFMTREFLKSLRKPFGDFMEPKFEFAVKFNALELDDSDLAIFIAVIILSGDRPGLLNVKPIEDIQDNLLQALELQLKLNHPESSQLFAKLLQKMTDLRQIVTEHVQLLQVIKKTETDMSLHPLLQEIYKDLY
# [3] = biological target: T3, Peroxisome proliferator-activated receptor delta (Homo sapiens) (UniProt Q03181); assay: Agonist activity at human PPARdelta expressed in CV1 cells at 10 uM by transactivation assay; assay type: functional, cell-based; settings: CV-1
# T3 sequence (whole entry): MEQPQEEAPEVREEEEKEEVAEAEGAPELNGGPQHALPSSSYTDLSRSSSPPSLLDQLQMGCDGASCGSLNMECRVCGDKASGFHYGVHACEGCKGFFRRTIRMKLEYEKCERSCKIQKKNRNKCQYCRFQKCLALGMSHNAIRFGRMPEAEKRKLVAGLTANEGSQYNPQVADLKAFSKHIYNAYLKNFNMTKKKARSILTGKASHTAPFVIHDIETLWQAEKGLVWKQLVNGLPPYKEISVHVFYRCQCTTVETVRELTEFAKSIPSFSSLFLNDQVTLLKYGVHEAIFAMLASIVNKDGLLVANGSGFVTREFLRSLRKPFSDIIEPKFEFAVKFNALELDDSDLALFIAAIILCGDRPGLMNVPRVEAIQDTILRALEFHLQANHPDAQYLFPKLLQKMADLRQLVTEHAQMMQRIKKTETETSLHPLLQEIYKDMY
# How it was run: (§1)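 Human full-length PPAR subtype (pSG5) cotransfected into CV-1 cells with a PPRE (rat acyl-CoA oxidase, ×3)–TK firefly luciferase reporter and a Renilla TK control. Cells were cultured in DMEM/10% FBS at 37 °C under 5% CO2, then exposed to compound at 10 µM (0.1% DMSO final) for 48 h. The dual-luciferase read-out is given as a percentage of the positive control's maximum activity (n = 2).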
# [4] = biological target: T4, Peroxisome proliferator-activated receptor alpha (Mus musculus, UniProt P23204); assay: Agonist activity at mouse PPARalpha expressed in CV1 cells by transactivation assay; assay type: functional, cell-based, CV-1
# T4 sequence (P23204 whole entry): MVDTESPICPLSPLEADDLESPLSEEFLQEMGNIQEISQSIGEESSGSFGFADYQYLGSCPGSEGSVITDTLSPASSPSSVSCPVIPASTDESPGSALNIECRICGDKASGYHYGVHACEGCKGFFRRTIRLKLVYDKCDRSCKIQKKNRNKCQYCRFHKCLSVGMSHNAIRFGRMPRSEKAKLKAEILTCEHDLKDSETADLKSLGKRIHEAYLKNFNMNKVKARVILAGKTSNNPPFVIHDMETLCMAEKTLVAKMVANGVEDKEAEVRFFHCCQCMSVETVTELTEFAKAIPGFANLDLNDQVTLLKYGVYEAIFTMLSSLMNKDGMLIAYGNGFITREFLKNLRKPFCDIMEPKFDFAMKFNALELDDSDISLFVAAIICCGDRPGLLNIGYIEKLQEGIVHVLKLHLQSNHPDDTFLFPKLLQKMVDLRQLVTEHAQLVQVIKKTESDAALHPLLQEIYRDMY
# Mus musculus [5] = assay: Hypoglycemic effect on diabetic KK-Ay mouse assessed as reduction of plasma glucose level at 1 mg/kg/day, po after 4 days; assay type: functional; set-up: scale not given: the % may be the effect or the level left
# How it was run: (§2)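 Male KK-Ay mice, 10 weeks old and fed chow ad libitum, were dosed orally once daily for 4 days (n = 5) with suspensions in 0.5% methylcellulose. On the day after the last dose, nonfasted tail-vein plasma was assayed enzymatically for TG and glucose. Vena cava plasma taken under pentobarbital had lipoprotein cholesterol measured by HPLC with on-line enzymatic detection. Values are % change of the group mean from vehicle controls.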
# Mus musculus [6] = assay: Hypolipidemic effect on diabetic KK-Ay mouse assessed as reduction of plasma VLDL cholesterol level at 1 mg/kg/day, po after 4 days; assay type: functional; set-up: scale not given: the % may be the effect or the level left; how it was run: as §2
# Mus musculus [7] = assay: Hypolipidemic effect on diabetic KK-Ay mouse assessed as increase in plasma HDL cholesterol level at 1 mg/kg/day, po after 4 days; assay type: functional; how it was run: as §2
# [8] = biological target: T5, Peroxisome proliferator-activated receptor gamma (Mus musculus) (UniProt P37238); assay: Agonist activity at mouse PPARgamma expressed in CV1 cells at 10 uM by transactivation assay; assay type: functional, cell-based; settings: CV-1
# T5 sequence (whole entry): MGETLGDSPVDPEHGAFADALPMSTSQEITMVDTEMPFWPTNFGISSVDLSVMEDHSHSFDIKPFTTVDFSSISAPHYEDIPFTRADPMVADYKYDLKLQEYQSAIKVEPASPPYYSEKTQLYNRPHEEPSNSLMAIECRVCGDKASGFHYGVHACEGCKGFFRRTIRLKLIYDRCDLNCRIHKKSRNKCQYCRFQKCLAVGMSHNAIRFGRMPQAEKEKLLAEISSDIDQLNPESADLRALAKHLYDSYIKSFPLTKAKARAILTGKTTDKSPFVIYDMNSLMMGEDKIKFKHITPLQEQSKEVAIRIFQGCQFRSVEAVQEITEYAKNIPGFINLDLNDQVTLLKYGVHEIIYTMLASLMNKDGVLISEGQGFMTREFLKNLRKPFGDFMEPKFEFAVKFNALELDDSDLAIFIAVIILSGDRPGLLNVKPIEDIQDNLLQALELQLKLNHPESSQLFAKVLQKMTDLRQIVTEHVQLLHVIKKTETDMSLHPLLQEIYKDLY
# Mus musculus [9] = assay: Hypolipidemic effect on diabetic KK-Ay mouse assessed as reduction of plasma triglyceride level at 1 mg/kg/day, po after 4 days; assay type: functional; set-up: scale not given: the % may be the effect or the level left; how it was run: as §2
# [10] = biological target: T6, Peroxisome proliferator-activated receptor gamma (Homo sapiens) (UniProt P37231); assay: Agonist activity at human PPARgamma expressed in CV1 cells at 10 uM by transactivation assay; assay type: functional, cell-based; settings: CV-1; how it was run: as §1
# T6 sequence (whole entry): T2 sequence (P37231 whole entry)
# [11] = biological target: T7, Peroxisome proliferator-activated receptor gamma (Mus musculus, UniProt P37238); assay: Agonist activity at mouse PPARgamma expressed in CV1 cells by transactivation assay; assay type: functional, cell-based, CV-1
# T7 sequence (P37238 whole entry): T5 sequence (whole entry)
# [12] = Selectivity for mouse PPARalpha over human PPARalpha
# Homo sapiens = organism: Homo sapiens; assay: Selectivity for human PPARalpha over human PPARgamma
# [13] = biological target: T8, Peroxisome proliferator-activated receptor alpha (Homo sapiens) (UniProt Q07869); assay: Agonist activity at human PPARalpha expressed in CV1 cells at 10 uM by transactivation assay; assay type: functional, cell-based; settings: CV-1; how it was run: as §1
# T8 sequence (whole entry): T1 sequence (Q07869 whole entry)
# [14] = biological target: T9, Peroxisome proliferator-activated receptor delta (Homo sapiens, UniProt Q03181); assay: Agonist activity at human PPARdelta expressed in CV1 cells by transactivation assay; assay type: functional, cell-based, CV-1
# T9 sequence (Q03181 whole entry): T3 sequence (whole entry)
# Mus musculus [15] = assay: Hypolipidemic effect on diabetic KK-Ay mouse assessed as reduction of plasma triglyceride level at 300 mg/kg/day, po after 4 days; assay type: functional; set-up: scale not given: the % may be the effect or the level left; how it was run: as §2
# Mus musculus [16] = assay: Hypoglycemic effect on diabetic KK-Ay mouse assessed as reduction of plasma glucose level at 300 mg/kg/day, po after 4 days; assay type: functional; set-up: scale not given: the % may be the effect or the level left; how it was run: as §2
# Mus musculus [17] = assay: Hypolipidemic effect on diabetic KK-Ay mouse assessed as reduction of plasma VLDL cholesterol level at 300 mg/kg/day, po after 4 days; assay type: functional; set-up: scale not given: the % may be the effect or the level left; how it was run: as §2
# Mus musculus [18] = assay: Hypolipidemic effect on diabetic KK-Ay mouse assessed as increase in plasma HDL cholesterol level at 300 mg/kg/day, po after 4 days; assay type: functional; how it was run: as §2
SMILES,EC50 [1],EC50 [2],Activity [3],Activity [10],further results
CCc1oc(-c2ccc(C)cc2)nc1CCCC[C@H]1CO[C@@](C)(C(=O)O)OC1,0.03 µM,10 µM,3%,,
Cc1oc(-c2ccccc2)nc1CCCC[C@H]1CO[C@@](C)(C(=O)O)OC1,0.3 µM,100 µM,0%,,EC50 [4]: 1 µM; Activity (Mus musculus [5]): -12%; Activity (Mus musculus [6]): -29%; Activity (Mus musculus [7]): 36%; Activity [8]: 11%; Activity (Mus musculus [9]): -46%
Cc1ccc(-c2nc(CCCC[C@H]3CO[C@@](C)(C(=O)O)OC3)c(C)o2)c(C)c1,0.03 µM,,16%,35%,
Cc1oc(-c2ccc(C(F)(F)F)cc2)nc1CCCC[C@H]1CO[C@@](C)(C(=O)O)OC1,0.03 µM,,34%,41%,
Cc1ccc(-c2nc(CCCC[C@H]3CO[C@@](C)(C(=O)O)OC3)c(C)o2)cc1F,0.01 µM,,25%,45%,EC50 [4]: 0.1 µM; Activity (Mus musculus [5]): -12%; Activity (Mus musculus [6]): -63%; Activity (Mus musculus [7]): 21%; EC50 [11]: 10 µM; Selectivity ratio [12]: 10; Activity (Mus musculus [9]): -53%
Cc1ccc(-c2nc(CCCC[C@H]3CO[C@@](C)(C(=O)O)OC3)c(C(F)(F)F)o2)cc1,0.3 µM,3 µM,24%,,
Cc1oc(-c2ccc(Cl)cc2)nc1CCCC[C@H]1CO[C@@](C)(C(=O)O)OC1,0.03 µM,,9%,21%,
CCc1ccc(-c2nc(CCCC[C@H]3CO[C@@](C)(C(=O)O)OC3)c(C)o2)cc1,0.01 µM,3 µM,0%,,Selectivity ratio (Homo sapiens): 300
Cc1ccc(-c2nc(CCCC[C@H]3CO[C@@](C)(C(=O)O)OC3)c(C)s2)cc1,0.3 µM,,0%,25%,
Cc1cccc(-c2nc(CCCC[C@H]3CO[C@@](C)(C(=O)O)OC3)c(C)o2)c1,0.03 µM,,16%,34%,
Cc1ccc(-c2nc(CCCC[C@H]3CO[C@@](C)(C(=O)O)OC3)c(C)o2)cc1C,0.003 µM,,0%,42%,EC50 [4]: 0.03 µM; Activity (Mus musculus [5]): -32%; Activity (Mus musculus [6]): -92%; Activity (Mus musculus [7]): 21%; Activity [8]: 42%; Selectivity ratio [12]: 10; Activity (Mus musculus [9]): -89%
Cc1ccc(-c2nc(CCCC[C@H]3CO[C@@](C)(C(=O)O)OC3)c(C)n2C)cc1,,,0%,0%,Activity [13]: 6%
Cc1ccccc1-c1nc(CCCC[C@H]2CO[C@@](C)(C(=O)O)OC2)c(C)o1,0.3 µM,,5%,23%,
COc1ccc(-c2nc(CCCC[C@H]3CO[C@@](C)(C(=O)O)OC3)c(C)o2)cc1,0.03 µM,,20%,18%,
CC(C)(Oc1ccc(C(=O)c2ccc(Cl)cc2)cc1)C(=O)O [FENOFIBRIC ACID],> 100 µM,,,,EC50 [14]: > 100 µM; Activity (Mus musculus [15]): -40%; Activity (Mus musculus [16]): -25%; Activity (Mus musculus [17]): -31%; Activity (Mus musculus [18]): 17%
CC(C)(Oc1ccc(CCNC(=O)c2ccc(Cl)cc2)cc1)C(=O)O [BEZAFIBRATE],,3 µM,,,EC50 [14]: 30 µM
Cc1ccc(-c2nc(CCCC[C@H]3CO[C@@](C)(C(=O)O)OC3)c(C)o2)cc1,,9.6 µM,7%,31%,EC50 [14]: > 100 µM; EC50 [4]: 0.03 µM; Activity (Mus musculus [5]): -21%; Activity (Mus musculus [6]): -50%; Activity (Mus musculus [7]): 34%; Activity [8]: 45%; Activity (Mus musculus [9]): -71%
